# Compound activity as filed in PubChem BioAssay.
# The list is not random: actives were taken first. Their share in the collection is about 4.3%.
# CAL PDZ FP-1: human CAL PDZ-peptide interaction inhibition. 0.02% of 330,000 active. Q9HD26. inhibition, % at 20 µM. purified CAL PDZ, TMR-peptide fluorescence polarization, 1 h;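 active = highest replicate inhibition of at least 40%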;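 also: plate controls were DMSO neutral control wells for no effect and unlabeled competitor peptide control wells for full effect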
#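 Material: tagged CAL PDZ protein CerCALP, purified; buffer or medium: sodium phosphate/NaCl buffer pH 7.4 with TCEP, IgG, Thesit; also added: fluorescent TMR peptide probe; schedule: 1 h incubation at room temperature before polarization reading; technique: fluorescence polarization from S- and P-plane intensities, G-factor corrected; control set: unlabelled peptide and DMSO controls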
# Dyrk1A ADPGlo: blocks rat Dyrk1A kinase activity. Q63470. ADP-Glo luminescence, NFATc1 peptide. inhibition, % at 12.5 µM. 0.43% of 310,000 active. AID 504441; in the data active = inhibition above about 50%;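 also: plate controls were vehicle with enzyme for no effect and no enzyme for full effect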
# ALR inh: inhibitors of human sulfhydryl oxidase ALR. purified ALR, DTT oxidation, H2O2 HRP-luminol luminescence. AID 485317. inhibition, % (no concentration beside the values). P55789. 3.8% of 290,000 active;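 active = mean replicate inhibition above about 79%, with every replicate also reaching it, limit read from the data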
# Target sequence (P55789 whole entry, looked up): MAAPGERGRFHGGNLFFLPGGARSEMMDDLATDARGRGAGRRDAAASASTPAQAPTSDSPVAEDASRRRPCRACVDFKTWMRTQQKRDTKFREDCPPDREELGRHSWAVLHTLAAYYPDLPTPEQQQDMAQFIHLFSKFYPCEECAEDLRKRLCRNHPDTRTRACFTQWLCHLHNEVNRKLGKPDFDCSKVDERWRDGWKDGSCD
# Rtt109 Vps75: inhibitors of Candida albicans Rtt109/Vps75 histone acetyltransferase; purified Rtt109/Vps75, ThioGlo CoA-SH fluorescence, 4 h; inhibition, % at 34.9 µM; AID 540336; 0.16% of 330,000 active; Q5AAJ8;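 active = inhibition of at least 50% in every replicate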
# Target sequence (Q5AAJ8 whole entry, looked up): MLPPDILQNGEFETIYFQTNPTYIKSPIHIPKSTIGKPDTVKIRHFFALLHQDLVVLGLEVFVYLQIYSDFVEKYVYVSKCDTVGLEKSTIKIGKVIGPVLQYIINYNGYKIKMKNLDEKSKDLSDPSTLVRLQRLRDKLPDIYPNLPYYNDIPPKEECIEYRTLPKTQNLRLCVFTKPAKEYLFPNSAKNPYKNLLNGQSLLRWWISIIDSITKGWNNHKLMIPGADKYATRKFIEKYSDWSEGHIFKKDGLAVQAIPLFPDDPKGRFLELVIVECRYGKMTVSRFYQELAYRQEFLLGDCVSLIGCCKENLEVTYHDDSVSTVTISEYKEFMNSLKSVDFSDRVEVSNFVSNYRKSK
# CAL PDZ FP-2: inhibitors of human CAL PDZ peptide binding; Q9HD26; purified CAL PDZ, TMR-peptide fluorescence polarization, 1 h; inhibition, % at 24.9 µM; 0.92% of 300,000 active; AID 602252;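 active = mean inhibition of at least 30% with at least half of replicates also reaching 30%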;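 also: 0% = DMSO neutral control and 100% = excess unlabeled competitor peptide PRC23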
# An asterisk follows results filed as active; ? = inconclusive; . = no result shown.
SMILES,CAL PDZ FP-1,Dyrk1A ADPGlo,ALR inh,Rtt109 Vps75,CAL PDZ FP-2
COc1ccc(CCNC(=O)C(=O)NCc2cccs2)cc1OC,-0.4,2.8,-2.7,-7.9,0.0
Cc1ccc(NC(=O)c2cc(NC(=O)/C=C\C(=O)O)ccc2N2CCCCC2)cc1,-3.4,-0.5,98.7*,6.9,-3.2
O=C(O)CC(NS(=O)(=O)Cc1ccccc1)c1cccc([N+](=O)[O-])c1 (stereo not drawn),.,-4.3,-13.6,-2.1,-5.3
CCCCNC(=S)N1CCN(c2ccccc2Cl)CC1,0.8,8.7,-17.7,-1.3,74.9*
Cc1cccn2c(=O)nc(SCC(=O)Nc3ccc4c(c3)OCO4)nc12,-1.5,-0.4,-13.9,1.1,-0.5
COc1ccc(OC)c(NC(=O)CSc2nnc(CNC(=O)c3cc(OC)c(OC)c(OC)c3)o2)c1,0.2,-2.3,-27.0,-0.9,-2.0
CCN(CCCNC(=O)CC(C(=O)N1CCc2ccccc21)n1ccnc1)c1ccccc1 (stereo not drawn),-0.1,-11.3,98.9*,-1.4,-5.0
COc1cccc(C(=O)NNC(=O)CCN2CCN(c3ccccc3)CC2)c1,0.6,.,85.8*,2.8,-1.7
O=C(CSc1nncc2ccccc12)Nc1ccc(C(=O)O)cc1,-1.1,5.5,99.7*,?,.
CN(C)CCCN(C(=O)CCc1ccccc1)c1nc2c(F)cccc2s1,-4.9,-5.9,0.1,9.9,-3.3
COc1cccc(-c2cc(C(F)(F)F)n3nc(N)nc3n2)c1,-1.3,0.9,95.4*,-1.6,-2.7
CCN(CC)Cc1cc(C(C)=O)ccc1OCC(C)C,-1.8,-6.4,-8.0,-0.6,.
O=C(N=C1SC2CS(=O)(=O)CC2N1c1ccc(Br)cc1)C1CCCO1 (stereo not drawn),-1.3,0.3,-3.2,-4.3,.
Cc1c(Cl)cccc1NS(=O)(=O)c1ccc2c(c1)C1C=CCC1C(c1ccc(C(=O)O)cc1)N2 (stereo not drawn),-1.1,5.9,98.0*,13.1,5.4
CC(=O)c1cc(C(=O)N2CCc3c([nH]c4ccccc34)C2CC(C)C)[nH]n1 (stereo not drawn),-0.9,3.2,9.8,4.3,77.3*
O=C(NNC(=S)Nc1ccccc1)c1ccccc1[N+](=O)[O-],-0.2,2.7,71.7,18.3,-0.1
O=C(COC(=O)/C=C/c1ccccc1Cl)NC1CCCC1,-1.7,.,2.9,-2.4,-4.1
COc1cccc(C(=O)Nc2ccc(NC(C)=O)cc2)c1,-0.9,4.4,-7.8,9.0,8.9
CCn1c(=NC(=O)CSC(C)=O)sc2cc(F)ccc21,-0.7,5.7,98.0*,-0.4,-1.8
O=C(c1ccccc1)c1cccn1CC(=O)N1CCN(C2CCCCC2)CC1,0.3,2.1,-10.0,2.5,-1.1
CCn1c(=O)n(CC)c2cc(N3CCCC3)c(NC(=O)c3ccccc3F)cc21,-1.2,4.9,.,-10.3,-3.5
Cc1ccc2nc(NCc3ccccc3)[nH]c2c1,-2.4,2.7,98.6*,-1.6,-2.3
CCOC(=O)/C=C/C(=O)Nc1cccc([N+](=O)[O-])c1,-2.0,-3.6,.,107.6*,-1.1
N#CCC(=O)Nc1ccc(C(=O)NNC(=O)CCN2CCN(c3ccccc3)CC2)cc1,-0.3,1.5,?,-0.7,.
COc1ccc(N2CCN(CC(O)COc3ccc(C)cc3C)CC2)cc1 (stereo not drawn),-1.6,-2.5,79.3*,9.6,-1.8
SMILES,CAL PDZ FP-1,Dyrk1A ADPGlo,ALR inh,Rtt109 Vps75,CAL PDZ FP-2
O=C(N/N=C/c1ccc(Cl)c([N+](=O)[O-])c1)c1ccc2c(c1)OCCO2,-1.4,-1.1,.,-4.6,-1.2
COC(=O)c1ccc(C)c(NC(=O)C(CCSC)NC(=O)c2cc(OC)c(OC)c(OC)c2)c1 (stereo not drawn),-2.3,1.7,0.0,-15.3,-0.1
O=[N+]([O-])c1ccc2nc[nH]c2c1,0.1,29.9,.,-4.6,1.4
CCCCNc1c(-c2ccc(-c3ccc(C(C)=O)cc3)c(OC)c2)nc2cnccn12,-0.6,3.7,.,-3.0,-1.8
Cc1c(NC(=O)COC(=O)c2ccc(F)c(S(=O)(=O)N3CCOCC3)c2)c(=O)n(-c2ccccc2)n1C,-1.1,4.2,1.2,3.2,-5.9
O=C(O)C1CCCN(S(=O)(=O)c2cccs2)C1 (stereo not drawn),0.2,.,-4.7,0.6,-0.4
O=C(CSc1nnc(CNC(=O)c2ccccc2)o1)Nc1ccc2c(c1)OCO2,0.6,6.2,13.9,-3.5,-3.3
O=C(CCl)Nc1cc(-c2ccccc2)nn1-c1ccccc1,-2.9,-3.5,97.7*,3.3,-4.8
O=C1C2C3C=CC(C2C(=O)N1CCO)C1C(=O)N(CCO)C(=O)C31 (stereo not drawn),0.3,-4.2,-27.3,0.2,-1.4
CCOC(=O)c1csc(NC(=O)CC2CCCC2)n1,-0.5,.,21.5,-13.7,-3.0
N/C(=N\O)c1ccc(NC(=O)c2ccc(Br)o2)cc1,-0.2,8.4,98.5*,-11.8,67.4*
O=C(CSc1nncc(=O)[nH]1)Nc1cccc([N+](=O)[O-])c1,-2.2,3.1,99.7*,5.9,-1.8
O=C(CCNc1ccc(Cc2ccncc2)cc1)c1ccc([N+](=O)[O-])cc1,-2.3,-2.2,6.2,1.8,-1.2
Cc1oc(-c2ccccc2Cl)nc1CS(=O)(=O)CC(=O)N1CCOCC1,-0.1,2.7,98.1*,-5.9,.
CC1=C(C(=O)OCc2ccccc2)C(c2cccc([N+](=O)[O-])c2)NC(=O)N1C (stereo not drawn),-0.9,-3.1,-3.1,-2.9,-2.6
O=C(O)C1C=Cc2ccccc2N1C(=O)c1ccccc1 (stereo not drawn) (tested in a mixture with another compound),0.5,0.2,.,12.2,-1.7
Cc1ccc(-c2nc(CS(=O)CC(=O)NC3CCC(C)CC3)c(C)o2)cc1 (stereo not drawn),-0.5,1.3,98.7*,-12.6,-1.3
CCN(CC)S(=O)(=O)c1ccc(S(=O)(=O)N2CCCC(C(=O)NC3CC3)C2)cc1 (stereo not drawn),-0.1,-2.2,.,-8.8,-2.0
CC[C@]12c3[nH]c4ccccc4c3CCN1C(=O)C(CC(=O)NCCCn1ccnc1)C[C@@H]2C(=O)N1CCN(C(=O)c2ccco2)CC1 (stereo partly drawn),1.3,.,4.0,1.7,-2.9
Cc1onc(-c2ccccc2)c1C(=O)N(C)CC(=O)Nc1ccc(F)c(F)c1F,1.1,.,-0.8,-6.6,-3.4
O=C(CNCC1CCCO1)NCc1ccco1 (stereo not drawn),-0.6,4.6,-26.6,-4.5,1.7
CCc1cc(=O)oc2cc(C)cc(OC(C)C(=O)NCc3ccccn3)c12 (stereo not drawn),-1.0,1.4,-23.4,-4.3,2.9
O=C1NN(c2ccccc2)C(=O)/C1=C/c1ccc(Sc2ccc(Cl)cc2)o1,-0.5,5.7,9.7,8.2,-1.8
Cn1ccnc1SCC(=O)Nc1ccc(Oc2ccccc2)cc1,-1.2,-10.7,99.2*,-3.3,-1.8
NC(=O)C1C(c2ccccc2)=C1c1ccccc1,-1.7,0.3,96.6*,.,-2.0
COc1ccc(C(=O)C2CCCN(C(=O)c3ccc4cc[nH]c4c3)C2)c(C)c1 (stereo not drawn),-3.3,-0.2,-0.3,9.1,-1.3
Cc1ccc(SCc2noc(C(=O)NC(C)C)c2C(=O)O)cc1C,-1.8,-2.7,95.7*,2.2,-6.7
CCOC(=O)C1CCCN(C(=O)c2ccc(C)cc2O)C1 (stereo not drawn),-0.5,-0.8,4.0,13.3,-1.2
O=C1OC(/C(=C\Nc2ccc(F)cc2F)[N+](=O)[O-])c2ccccc21 (stereo not drawn),.,-5.8,97.1*,1.1,2.3
